Screening results as filed in PubChem.
TRPC4 agonist: activators of mouse TRPC4 channel | Q9QUQ5 | HEK293 TRPC4beta/mu-opioid, Fluo4 calcium fluorescence; stronger effect = higher value | 0.49% of 310,000 active | B-score at 10 µM;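 active = B-score above 5 SD of library B-scores, and initial fluorescence ratio not above library mean plus 5 SD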;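 note: positive B-score marks a calcium rise read as TRPC4 activation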
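Assay system: HEK293 cells stably co-expressing mouse TRPC4beta and mu-opioid receptor / Timing: Fluo4 dye loading 45 min at room temperature, 110 s recording / Signal: Fluo4 calcium-sensitive dye fluorescence, kinetic, 1 Hz baseline / Read-out: integrated baseline-normalised fluorescence ratio, converted to per-well B score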
TRPC4 potent: allosteric potentiators of mouse TRPC4 channel. Q9QUQ5. HEK293 TRPC4beta/mu-opioid, DAMGO EC20, Fluo-4 Ca2+ flux; stronger effect = higher value. B-score at 10 µM. 0.42% of 310,000 active;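 active = B-score of calcium response area above 5 SD of library B-scores, with initial fluorescence ratio within 5 SD of library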
TRPC4 inh: blocks the mouse TRPC4 cation channel. B-score at 10 µM. HEK293 TRPC4beta/mu-opioid, DAMGO-evoked Fluo4 calcium flux; stronger effect = lower value. Q9QUQ5. AID 2247. 0.39% of 300,000 active;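 active = B-score over 3 SD under the library average, no early fluorescence shift, positive overall ratio signal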
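test system = HEK293 cells with stable TRPC4beta plus mu-opioid receptor expression | detection = Fluo4 Ca2+ flux fluorescence | read-out = integrated fluorescence ratio relative to baseline, converted to per-well B score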
TRPC6 inh: mouse TRPC6 channel inhibition. Q61143. HEK293-TRPC6, membrane potential dye, ACh-evoked depolarization; stronger effect = lower value. B-score at 10 µM. 1.1% of 310,000 active. AID 2553;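 active = B-score under library mean minus 3 SD, initial fluorescence not abnormally high, positive integrated signal ratio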;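 note: B-score derived from integrated fluorescence ratio over the kinetic read; more negative B-score means stronger inhibition of depolarization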
Target sequence (Q61143 whole entry, looked up): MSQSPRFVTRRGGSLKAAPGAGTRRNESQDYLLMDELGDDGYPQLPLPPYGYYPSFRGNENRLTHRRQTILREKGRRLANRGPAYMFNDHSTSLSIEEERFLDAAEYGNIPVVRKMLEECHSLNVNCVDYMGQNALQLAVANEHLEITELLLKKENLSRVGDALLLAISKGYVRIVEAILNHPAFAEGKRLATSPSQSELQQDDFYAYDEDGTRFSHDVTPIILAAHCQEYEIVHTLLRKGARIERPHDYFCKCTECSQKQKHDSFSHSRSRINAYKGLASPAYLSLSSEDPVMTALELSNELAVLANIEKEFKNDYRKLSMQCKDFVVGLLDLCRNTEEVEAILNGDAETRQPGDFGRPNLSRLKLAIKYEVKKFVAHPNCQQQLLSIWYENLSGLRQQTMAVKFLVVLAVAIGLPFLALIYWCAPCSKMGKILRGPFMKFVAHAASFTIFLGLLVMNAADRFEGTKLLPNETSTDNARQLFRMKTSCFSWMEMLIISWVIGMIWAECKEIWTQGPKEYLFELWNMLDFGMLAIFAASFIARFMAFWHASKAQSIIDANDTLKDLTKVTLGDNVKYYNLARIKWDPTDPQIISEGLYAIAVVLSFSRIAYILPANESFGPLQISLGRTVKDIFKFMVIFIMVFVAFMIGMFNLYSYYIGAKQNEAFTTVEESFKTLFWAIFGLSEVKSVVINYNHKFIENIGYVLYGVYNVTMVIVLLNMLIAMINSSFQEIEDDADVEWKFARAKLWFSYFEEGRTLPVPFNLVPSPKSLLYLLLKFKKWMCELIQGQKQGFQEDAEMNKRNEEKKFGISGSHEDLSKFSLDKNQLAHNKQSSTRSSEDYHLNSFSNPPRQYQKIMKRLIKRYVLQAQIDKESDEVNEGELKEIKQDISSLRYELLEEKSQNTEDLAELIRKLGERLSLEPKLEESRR
TRPC6 act: mouse TRPC6 channel activation; 0.13% of 310,000 active; HEK293-TRPC6 membrane potential dye fluorescence; stronger effect = higher value; B-score at 10 µM;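 active = B-score of the integrated fluorescence ratio above library mean plus 3 SD, and starting fluorescence ratio within library mean plus 5 SD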;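 note: higher score means more depolarization so channel activation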
TRPC4 spec 2: mouse TRPC4 off-target activity of TRPC6 inhibitors, second screen; 42% of 920 active; HEK293 TRPC4/MOR, membrane potential dye fluorescence; channel activated by saturating DAMGO dose; shares compounds with TRPC6 inh; inhibition, % at 10 µM;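 active = compounds whose fluorescence signal differed from control wells by over 3 SD, either direction, in both duplicate plates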
TRPC4 spec: tests whether TRPC6 inhibitors also affect mouse TRPC4. shares compounds with TRPC6 inh. HEK293 TRPC4/mu-opioid, membrane potential fluorescence. activity change, negative = inhibition, % at 10 µM. 61% of 920 active;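 active = rise or fall in signal beyond 3 SD of buffer-only wells in both replicate plates, either sign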;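 note: integrated kinetic ratio of fluorescence range over baseline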
HEK293 MPD ctr 2-1: parental HEK293 nonspecific activity of TRPC6 inhibitors, second screen | signal change vs control, % at 10 µM | 31% of 920 active | parental HEK293 membrane potential dye fluorescence; maximal acetylcholine challenge after compound addition | shares compounds with TRPC6 inh;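 active = membrane potential signal moving either way by over 3 SD of the maximum-effect control, in both duplicate plates, meaning non-specific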
HEK293 MPD ctr-1: checks TRPC6 inhibitor effects in parental HEK293 cells; 60% of 920 active; parental HEK293 membrane potential dye fluorescence; AID 2780; shares compounds with TRPC6 inh; membrane potential signal change, % at 10 µM;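 active = membrane potential signal shifting up or down by more than 3 SD of buffer-only wells, on both duplicate plates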
HEK293 MPD ctr-2: checks TRPC6 modulator effects in parental HEK293 cells; shares compounds with TRPC6 inh; membrane potential dye fluorescence; membrane potential signal change, % at 10 µM; 51% of 2,400 active; AID 488924;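 active = membrane potential signal moves up or down beyond 5 SD from buffer-only wells, on both duplicate plates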
HEK293 MPD ctr 2-2: second check of TRPC6 modulator effects in parental HEK293 cells; shares compounds with TRPC6 inh; membrane potential dye fluorescence; after compound, maximal acetylcholine stimulation; inhibition, % at 10 µM; 14% of 2,400 active; AID 488926;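 active = membrane potential signal drops by more than 5 SD from the mean control signal, in both duplicate plates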
TRPC4 ctr mod: tests whether TRPC6 modulators also affect mouse TRPC4 | percent change from control (negative = decrease, positive = increase), % at 10 µM | HEK293 TRPC4/mu-opioid, membrane potential fluorescence | AID 488927 | shares compounds with TRPC6 inh | 69% of 2,400 active;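 active = membrane potential signal moved up or down beyond 5 SD of buffer control wells, in both duplicate plates, actives on both sides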
TRPC4/MOR inh 2: second selectivity test of TRPC6 modulators against mouse TRPC4; shares compounds with TRPC6 inh; HEK293 TRPC4/mu-opioid, membrane potential dye fluorescence; stimulated with maximal-effect DAMGO; inhibition, % at 10 µM; 55% of 2,400 active;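 active = drop in membrane potential signal beyond 5 SD of the control wells in both duplicate plates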;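 note: TRPC4 counter screen for TRPC6 hits run under conditions tuned for TRPC6 not TRPC4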
TRPC6 inh conf: mouse TRPC6 inhibitor confirmation; shares compounds with TRPC6 inh; HEK293-TRPC6, membrane potential dye, ACh-evoked depolarization; inhibition, % at 10 µM; 43% of 3,300 active; AID 488960;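 active = fluorescence ratio falls more than 5 SD below the full-stimulation control mean, in both duplicate runs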;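 note: integrated fluorescence ratio of peak minus minimum over baseline after agonist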
TRPC6 act conf: confirmation of mouse TRPC6 activators | shares compounds with TRPC6 inh | 11% of 2,800 active | activation, % at 10 µM | HEK293-TRPC6 membrane potential dye fluorescence, FDSS;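 active = ratio signal rise beyond 5 SD above unstimulated control wells' mean, seen in both duplicate runs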
Numbers stand for hits; - = inactive; . = not tested or not shown. Rows were chosen to be rich in hits. Some 2.3% of all compounds tested hit in one or more screens of this group.

SMILES	TRPC4 agonist	TRPC4 potent	TRPC4 inh	TRPC6 inh	TRPC6 act	HEK293 MPD ctr-2	HEK293 MPD ctr 2-2	TRPC4 ctr mod	TRPC4/MOR inh 2	TRPC6 inh conf	TRPC6 act conf	others
CCNC(=S)N1CCN(C(c2ccccc2)c2ccccc2)CC1	68	-	-	-5.21	-	-	-	65.5%	73.5%	-	-
COc1ccc(NS(=O)(=O)c2cccc(C(=O)O)c2)cc1	-	-	-	-5.39	-	-	-	-	-	-	-
CC(=O)N(C)c1nnc(-c2cnccn2)s1	-	-	-	-6.5	-	-234%	-	-32%	-	-	-
O=C(Nc1ccc(S(=O)(=O)Nc2cnc3ccccc3n2)cc1)c1ccccc1Br	-	-	-	-	-	.	.	.	.	.	.
Cn1c2c(c(=O)n(C)c1=O)NC1(N2)C(=O)Nc2ccccc21 (stereo unspecified)	-	-	-	-	-	.	.	.	.	.	.
CCCCN(C(=O)c1ccc2c(c1)S(=O)(=O)N=C1CCCCCN12)c1c(N)n(CCCC)c(=O)[nH]c1=O	-	-	-	-	-	.	.	.	.	.	.
CCN1C(=O)[C@H]2[C@@H](c3ccc(Cl)cc3)N3C(=O)CN(CC4CC4)C(=O)[C@@]3(Cc3ccccc3)[C@H]2C1=O	-	-	-	-	-	.	.	.	.	.	.
CCOc1ccc(N2C(=O)CNC2=S)cc1	-	-	-	-	-	.	.	.	.	.	.
CCCCCOC(=O)c1ccc(NC(=O)c2cccc(NC(=O)c3ccccc3C(=O)O)c2)cc1	-	-	-	-	14	-	-	15.0%	-	.	199.5%
O=C(NCCC(=O)N1CCc2ccccc21)c1ccco1	-	-	-	-	-	.	.	.	.	.	.
O=C(c1ccccc1)N1CCN(C2CCCCC2)CC1	-	-	-	-	-	.	.	.	.	.	.
CN(C1CCS(=O)(=O)C1)S(=O)C12CC3CC(CC(C3)C1)C2 (stereo unspecified)	-	-	-	-	-	.	.	.	.	.	.
Cc1cccc(NC(=O)CSc2nc3nc(C)cc(C)c3c(=O)[nH]2)c1	-	-	-	-6.9	-	.	.	.	.	-	-	TRPC4 spec 2=-;TRPC4 spec=-;HEK293 MPD ctr 2-1=-;HEK293 MPD ctr-1=-
CC[n+]1c(/C=C/c2ccc(OC)c(OC)c2)ccc2ccccc21	-	-	-	-8.1	-	-214%	-	-52%	40%	-	-
COc1ccc(C2CC(c3cccs3)=NN2C(=O)CSc2nc(=O)n3cc(C)ccc3n2)cc1 (stereo unspecified)	-	-	-	-	-	.	.	.	.	.	.
CCOC(=O)c1c(CSc2ccccc2)n(C)c2ccc(O)c(CN3CCOCC3)c12	-	-	-	-5.46	-	-	-	-	55.0%	36.5%	-
